Source: ChEMBL document CHEMBL1125091, “Antiulcer agents. 4-substituted 2-guanidinothiazoles: reversible, competitive, and selective inhibitors of gastric H+,K(+)-ATPase” (J Med Chem, 1990)
pIC50: −log10 of the molar value. Calls of active or inactive are those of the source. The rule behind the calls is not given here.

Legend:
Rattus norvegicus [1] = assay: Gastric antisecretory activity against gastric secretion in the pylorus-ligated rat at a dose of 60 mg/kg; format: functional, Stomach
Method in brief: (§1)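 Conscious rats, pylorus ligated under ether anesthesia; drug or vehicle injected into the duodenum. Killed 2 h after surgery. Stomach contents centrifuged, then titrated to pH 7.0 for acid output (uEq/h per 100 g body weight). Inhibition calculated versus vehicle-treated rats. Means ± SE of 5-10 animals; Student's t test, p < 0.05.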

[2] = target: Potassium-transporting ATPase (Canis familiaris); assay: Inhibitory activity against dog gastric proton-pump enzyme H+/K+ ATPase
[3] = tested on: Potassium-transporting ATPase (Canis familiaris); assay: Percent inhibition of gastric proton-pump enzyme H+/K+ ATPase was determined at 50 uM; settings: Canis lupus familiaris, Stomach
[4] = target: Potassium-transporting ATPase (Canis familiaris); assay: The compound was tested in vitro for inhibition of gastric proton-pump enzyme H+/K+ ATPase
Canis familiaris = assay: Antisecretory activity in Heidenhain pouch dog model at 2 mg/kg, iv; format: functional, organism-based; design: dose 2 mg/kg; settings: Canis lupus familiaris
Method in brief: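 Heidenhain pouch dogs on pentagastrin infusion; drug or vehicle given iv at 2 mg/kg, 90 min after the infusion started. Gastric juice collected at 30-min intervals, ten collections per dog. Acid titrated to pH 7.4 with 0.1 N NaOH. Effect = lowest acid output after drug versus mean output immediately before drug.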

Rattus norvegicus [5] = assay: Gastric antisecretory activity against gastric secretion in the pylorus-ligated rat at a dose of 10 mg/Kg; format: functional, Stomach; method in brief: as §1
Rattus norvegicus [6] = assay: Gastric antisecretory activity against gastric secretion in the pylorus-ligated rat at a dose of 60 mg/Kg; format: functional, Stomach; method in brief: as §1
[7] = target: Potassium-transporting ATPase (Canis familiaris); assay: Inhibitory activity of gastric proton-pump enzyme H+/K+ ATPase was determined at 50 uM
Rattus norvegicus [8] = assay: Gastric antisecretory activity against gastric secretion in the pylorus-ligated rat at a dose of 30 mg/Kg; format: functional, Stomach; method in brief: as §1
Rattus norvegicus [9] = species on record: Rattus norvegicus; assay: Antisecretory activity in a pylorus-ligated rat model
Rattus norvegicus [10] = assay: Gastric antisecretory activity against gastric secretion in the pylorus-ligated rat at a dose of 33 mg/Kg; format: functional, Stomach; method in brief: as §1
[11] = tested on: Potassium-transporting ATPase (Canis familiaris); assay: Percent inhibition of gastric proton-pump enzyme H+/K+ ATPase was determined at 10 uM; settings: Canis lupus familiaris, Stomach
[12] = target: Dog Kidney Na+, K+-ATPase (Canis lupus familiaris, UniProt P50997); assay: Tested against canine renal Na+/K+ ATPase
Rattus norvegicus [13] = assay: Gastric antisecretory activity against gastric secretion in the pylorus-ligated rat at a dose of 26 mg/Kg; format: functional, Stomach; method in brief: as §1

| pIC50 [2] | inhibition [3] | Structure (SMILES) | Activity (Rattus norvegicus [6]) | further results |
| --- | --- | --- | --- | --- |
| 5.92 | 100% | Cc1cc(-c2nc(N=C(N)N)sc2C)c[nH]1 | – | Activity (Rattus norvegicus [1]): 36%; pIC50 [4]: 6.00 |
| – | – | Cc1[nH]c2ccccc2c1-c1nc(N=C(N)N)sc1C.Cl | 78% | Activity (Canis familiaris): inactive; Activity (Rattus norvegicus [5]): 51%; pIC50 [7]: 5.21 |
| – | – | Cc1[nH]c2ccccc2c1-c1nc(NC(=N)NCc2ccccc2)sc1C.Cl | 69% | Activity (Rattus norvegicus [8]): 47%; pIC50 [7]: 5.28 |
| 6.15 | 105% | Cl.N=C(NCc1ccccc1)Nc1nc(-c2c[nH]c3ccc(Br)cc23)cs1 | 52% | – |
| – | – | Br.COc1ccc(-c2csc(N=C(N)N)n2)cc1 | 87% | Activity (Rattus norvegicus [5]): 27%; Activity (Rattus norvegicus [8]): 26% |
| 5.37 | 95% | COc1ccc2[nH]cc(-c3csc(NC(=N)NCc4ccccc4)n3)c2c1.Cl | 48% | – |
| 5.22 | 93% | Cc1[nH]ccc1-c1csc(NC(=N)NCc2ccccc2)n1.O=C(O)/C=C\C(=O)O | – | Activity (Rattus norvegicus [8]): 60% |
| – | 64% | Cc1ccc2c(-c3csc(N=C(N)N)n3)c[nH]c2c1.Cl | 42% | – |
| – | – | CN/C(=N\CCSCc1nc[nH]c1C)NC#N [CIMETIDINE] | – | ED50 (Rattus norvegicus [9]): 11 mg/kg |
| – | – | N=C(N)Nc1nc2c(s1)CCc1ccccc1-2 | – | pIC50 [7]: 4.68 |
| 4.35 | 76% | Cc1ccc(-c2csc(N=C(N)N)n2)[nH]1.O=C(O)/C=C\C(=O)O | – | Activity (Rattus norvegicus [10]): 50% |
| 6.52 | 111% | Cl.N/C(=N\Cc1ccccc1)Nc1nc(-c2ccc(O)c(O)c2)cs1 | – | Activity (Rattus norvegicus [8]): 2.5% |
| – | – | CC(=O)Oc1ccc(-c2csc(N=C(N)N)n2)cc1OC(C)=O.Cl | – | Activity (Rattus norvegicus [8]): 15%; pIC50 [7]: 4.57 |
| 5.12 | – | Cc1cccc2c(-c3csc(N=C(N)N)n3)c[nH]c12 | – | inhibition [11]: 55% |
| 5.74 | 89% | Cl.N=C(N)Nc1nc(-c2c[nH]c3ccc(Cl)cc23)cs1 | 22% | pIC50 [4]: 5.74 |
| 4.43 | 56% | CN(C)Cc1cccc(-c2csc(N=C(N)N)n2)c1 | – | – |
| 5.04 | 87% | Cc1cc(-c2nc(NC(=N)NCCc3ccccc3)sc2C)c[nH]1 | – | – |
| – | 101% | Cc1sc(NC(=N)NCc2ccccc2)nc1-c1c[nH]c2ccc(Cl)cc12 | -59% | – |

| pIC50 [2] | inhibition [3] | Structure (SMILES) | Activity (Rattus norvegicus [6]) | further results |
| --- | --- | --- | --- | --- |
| 4.57 | 70% | COc1ccccc1-c1csc(N=C(N)N)n1 | – | – |
| 4.48 | 61% | N=C(N)Nc1nc(-c2ccc(F)cc2)cs1 | – | – |
| 4.60 | 70% | Cc1cc(-c2csc(N=C(N)N)n2)c[nH]1 | – | pIC50 [12]: < 4.00; Activity (Rattus norvegicus [13]): 50% |
| 6.15 | 92% | N=C(NCc1ccccc1)Nc1nc(-c2c[nH]c3ccc(Cl)cc23)cs1 | – | – |
| 5.89 | 102% | Cc1[nH]ccc1-c1nc(N=C(N)N)sc1C.Cl | 46% | pIC50 [4]: 6.00 |
| 6.02 | – | Cl.N=C(N)Nc1nc(-c2c[nH]c3ccc(Br)cc23)cs1 | -43% | inhibition [11]: 90% |
| 5.82 | 100% | Cl.N=C(N)Nc1nc(-c2ccc(O)c(O)c2)cs1 | -149% | – |
| 4.77 | 69% | N=C(N)Nc1nc(-c2c[nH]c(C(=O)N3CCCCC3)c2)cs1 | – | – |
| 4.96 | 87% | Cc1[nH]c(-c2csc(N=C(N)N)n2)cc1CN(C)C | – | – |
| 4.55 | 77% | Cc1sc(N=C(N)N)nc1-c1c[nH]c(C=O)c1 | – | – |
| 5.70 | 92% | Cc1cc(-c2csc(N=C(N)N)n2)cn1S(=O)(=O)c1ccccc1 | – | – |
| 5.15 | 96% | Cc1[nH]ccc1-c1csc(N=C(N)N)n1 | – | – |
| – | – | CC(=O)Oc1ccc(-c2csc(NC(=N)NCc3ccccc3)n2)cc1OC(C)=O.Cl | – | Activity (Rattus norvegicus [8]): -1%; pIC50 [7]: < 4.30 |
| 5.13 | 90% | N=C(N)Nc1nc(-c2c[nH]c3ccc(F)cc23)cs1 | – | – |
| 4.80 | 61% | N=C(NCc1ccccc1)Nc1nc(-c2cc3ccccc3[nH]2)cs1 | – | – |
| 6.22 | 103% | Cc1[nH]c2ccc(Cl)cc2c1-c1nc(N=C(N)N)sc1C | – | – |
| 5.05 | 85% | Cc1[nH]c2ccccc2c1-c1csc(N=C(N)N)n1 | – | – |
| 5.80 | 98% | Cc1ccc2c(-c3csc(NC(=N)NCc4ccccc4)n3)c[nH]c2c1 | – | – |
